In PubChem BioAssay AID540295 (The Scripps Research Institute Molecular Screening Center, 2011):
Hit rate of the full screen: of about 360,000 compounds, about 1,700 (0.47%) were called active. The sample holds actives, similar compounds and a random draw of the others, so the mix is not that of the screen. Values without a mark were called inactive.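 Rule for the calls: active = inhibition above its plate's cutoff, the mean of tested wells on that plate plus 3 SD (cut at about 29% in these data); inactive = the rest.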

What follows are molecules tested against Melanocortin receptor 4 (Homo sapiens) (UniProt P32245) (assay: MC4R antagonists of cAMP signaling, primary screen, cell-based, TR-FRET, antagonist arm of biased-ligand search (AID 540295;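 note: 0% = Melanotan II alone and 100% = Melanotan II plus saturating MCL0020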)). Conditions: MC4R-expressing cells, MTII-stimulated cAMP, LANCE TR-FRET; at 6.5 µM; hits give high values.
Melanocortin receptor 4 (Homo sapiens), sequence (P32245 whole entry, looked up): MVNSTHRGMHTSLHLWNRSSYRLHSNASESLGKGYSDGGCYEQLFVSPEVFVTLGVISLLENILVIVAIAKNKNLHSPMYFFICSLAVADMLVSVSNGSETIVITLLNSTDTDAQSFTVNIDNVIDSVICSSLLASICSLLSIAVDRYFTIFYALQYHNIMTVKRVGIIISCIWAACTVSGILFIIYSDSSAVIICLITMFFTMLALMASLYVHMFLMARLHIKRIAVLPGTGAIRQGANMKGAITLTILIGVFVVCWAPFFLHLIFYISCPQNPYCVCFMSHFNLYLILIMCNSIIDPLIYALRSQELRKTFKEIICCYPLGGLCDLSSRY
Summary of the method: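 Assay system: U2OS-MC4R stable cell line; Also added: Melanotan II; Technique: Eu-cAMP/anti-cAMP TR-FRET, emission 671 nm; Times: 30-min compound, 1-h challenge, 1-h detection, room temperature.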
With `Cc1ccc(NC(=O)COC(=O)C2CC2)cc1S(=O)(=O)N1CCOCC1` the inhibition was 5.97%.
With `Cn1c(=O)c2c(nc(N3CCCCCC3)n2CC(O)COc2ccc(Cl)cc2)n(C)c1=O` (stereo unspecified) the inhibition was 19.6%.
Molecule `O=C(NCc1ccccc1)C1=C[C@@H](c2ccccc2)C[C@@H](OCCCCO)O1` has an inhibition of -12.3%.
With `COc1ccc(/C=N/OCC(=O)N(Cc2ccccc2)c2ccccc2C(=O)O)cc1` the inhibition was 32.2% (active).
`NC1=NC2(CCCCC2)N(c2ccc(F)cc2F)C(N)=N1` gave an inhibition of 1.15%.
`COc1ccc(NC2CCCN(C(=O)c3ccccc3-c3ncc[nH]3)C2)cc1` (stereo unspecified) was tested, and the inhibition was 4.61%.
In the case of `NC(=O)c1ccc(NC(=O)COC(=O)c2c3c(nc4ccccc24)/C(=C\c2ccc4c(c2)OCO4)CCC3)cc1`, the inhibition is reported as -10%.
In the case of `O=[N+]([O-])/C=C/c1ccc2c(ccn2Cc2ccccc2)c1`, the inhibition is reported as 46.2% (active).
With `Cc1oc2cc(Br)c(O)c(Br)c2c1C(=O)c1ccccc1` the inhibition was 0.99%.
`Cc1ccc(C)c(NC(CC(=O)c2ccccc2)C(=O)OCC(=O)c2cccs2)c1` (stereo unspecified) gave an inhibition of -0.53%.
Work on `Cc1ccc(NC(=O)CCNC(=O)c2ccc([N+](=O)[O-])cc2)cc1S(=O)(=O)N1CCOCC1` yielded an inhibition of -2.86%.
For `O=C(OCc1ccc([N+](=O)[O-])cc1)C1CC(=O)N(Cc2ccccc2Cl)C1` (stereo unspecified), the inhibition was 7.18%.
With `Cc1ccc(S(=O)(=O)N(C)CC(=O)OCC(=O)N2CC(=O)Nc3ccccc32)cc1` the inhibition was 33.9% (active).
`CCc1nc2c(OCCOc3ccccc3)cccn2c1N(C)C(=O)c1cccs1` gave an inhibition of -6.4%.
Work on `C[C@@H](NC(=O)c1nc[nH]c1C(=O)N1CCN(C(=O)OC(C)(C)C)CC1)c1ccccc1` yielded an inhibition of 15.2%.
Molecule `CC1(C)CC(N2CCN(C(c3ccccc3)c3ccccc3)CC2)=CC(=[N+]2CCCCC2)C1` has an inhibition of 5.45%.
Work on `CNC(=O)C[C@H]1C(=O)N(c2ccc(OC)cc2)C[C@@H]1Cc1ccccc1` yielded an inhibition of -3.72%.
`CCOC(=O)N1CCN(C(=O)C2CCN(S(C)(=O)=O)CC2)CC1` gave an inhibition of 3.32%.
`Cn1c(SCc2ccc(F)cc2)nnc1-c1ccncc1` was tested, and the inhibition was 0.33%.
`Cc1ccc(S(=O)(=O)CCC(=O)OCc2ccccc2)cc1` gave an inhibition of 3.4%.
`C/C(=N\OCC(=O)Nc1ccc(Br)cc1)c1cccs1` was tested, and the inhibition was -1.35%.
`Cc1c(CNCCc2ccccc2)c(C(=O)O)c(C)n1-c1ccccc1` was tested, and the inhibition was 11.5%.
Molecule `CC=CCn1c(SCCCc2ccccc2)nc2c1c(=O)[nH]c(=O)n2C` has an inhibition of -6.73%.
With `COCCCNC(=O)/C(C#N)=C/c1c(N2CCCCCC2)nc2ccccn2c1=O` the inhibition was 31% (active).
`Cn1nc(C(F)(F)F)cc1C(=O)O` was tested, and the inhibition was -0.27%.
In the case of `O=C(Nc1nnc(Cc2ccc(Cl)cc2)s1)c1ccncc1`, the inhibition is reported as 11.2%.
`Cc1cccc(-c2nc3c(c(SCC(=O)N4CCOCC4)n2)CCCC3)c1` was tested, and the inhibition was 3.91%.
With `Cc1cc(C)c(NC(=O)CN2C(=O)NC(Cc3ccccc3)C2=O)c(C)c1` (stereo unspecified) the inhibition was -8.57%.
In the case of `O=C(COC(=O)Cn1cnc2ccccc2c1=O)NCC12CC3CC(CC(C3)C1)C2`, the inhibition is reported as 29.2% (active).
For `Cc1ccccc1-n1nnnc1SCCCC(=O)c1ccc(F)cc1`, the inhibition was 0.07%.
`COC(=O)[C@H](C)[C@H]1C[C@]1(C)[C@H](NC(=O)OCc1ccccc1)c1ccccc1` gave an inhibition of 5.83%.
In the case of `Cc1nc2ccccc2c(=O)n1NC(=O)c1ccc(Cl)c([N+](=O)[O-])c1`, the inhibition is reported as 49% (active).
`Cc1c(Cl)cccc1NC(=O)NCc1ccc(C)n1C` gave an inhibition of 5.07%.
With `CN(CC(=O)NNC(=O)CNC(=O)c1ccccc1Cl)S(=O)(=O)c1ccc(Cl)cc1` the inhibition was 2.86%.
`COc1ccc(Oc2c(Cl)cnn(-c3ccccc3)c2=O)cc1` was tested, and the inhibition was 54.6% (active).
For `Cc1ccc(NC(=O)c2c(NC(=O)CCC(=O)O)sc3c2CCCCC3)cc1`, the inhibition was 32% (active).
`COc1ccnc(Oc2ccccc2)n1` gave an inhibition of 0.1%.
`COc1ccc2oc(N)nc2c1` was tested, and the inhibition was -3.46%.
`CCN(CC)S(=O)(=O)c1ccc(Cl)c(C(=O)NCCN2CCOCC2)c1` gave an inhibition of -2.31%.
`C=CCOC(=O)C1=C(C)N=C2SCCC(=O)N2C1/C=C/c1ccccc1OC` (stereo unspecified) showed an inhibition of 6.17%.
With `O=C(NCCc1c[nH]c2ccccc12)c1cccc(Br)c1` the inhibition was 31.5% (active).
`Cc1nn(Cc2ccc(F)cc2)c(C)c1NC(=O)c1noc2c1CCc1ccccc1-2` was tested, and the inhibition was 10.4%.
In the case of `Cc1ccccc1SCC(=O)OCC(=O)N1CC(=O)Nc2ccccc21`, the inhibition is reported as 0.86%.
`O=C(COC(=O)c1cnc(Cl)c(Cl)c1)NCc1ccco1` showed an inhibition of 10.1%.
In the case of `CC(=O)CSc1nc(CCc2ccccc2)c(C#N)c(=O)[nH]1`, the inhibition is reported as 7.06%.
For `CCN(CCCNC(=O)C1CCN(S(=O)(=O)c2cnc[nH]2)CC1)c1ccccc1`, the inhibition was 17.3%.
